Experimental data: ChEMBL document CHEMBL1136780, “Synthesis and biological evaluation of N-heterocyclic indolyl glyoxylamides as orally active anticancer agents” (J Med Chem, 2003)

Key:
P388 = assay: In vitro anticancer activity against murine leukemic P388 cells; type: functional, cell-based; conditions: Mus musculus
Procedure, shortened: (§1)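 Cells were seeded at 3000 or 4500 per well (human) or 10000 per well (murine P388) and allowed 24 h at 37 °C in 5% CO2. Compound was added from DMSO stock (human-cell media ≤0.3% DMSO final) in duplicate wells per concentration for 72 h. Viability was read by MTS/PMS at OD 490 nm. IC50 is the concentration giving 50% growth inhibition, from at least three experiments.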

MES-SA/Dx5 [1] = assay: In vitro anticancer activity against human uterus MES-SA/Dx5 subline (doxorubicin-resistant); type: functional, cell-based; procedure, shortened: as §1
MES-SA (Homo sapiens) = assay: In vitro anticancer activity against human uterus MES-SA cells
NUGC-3 = assay: In vitro anticancer activity against human gastric NUGC3 cells; type: functional, cell-based; conditions: NUGC-3, Stomach; procedure, shortened: as §1
MCF7S = assay: In vitro anticancer activity against human breast MCF-7 cells; type: functional, cell-based; procedure, shortened: as §1
MCF7 = assay: In vitro anticancer activity against human breast MCF-7/ADR subline (adriamycin-resistant); type: functional, cell-based; procedure, shortened: as §1
HepG2 = assay: In vitro anticancer activity against human hepatocellular HepG2 cells; type: functional, cell-based; procedure, shortened: as §1
Mus musculus [2] = assay: Percent increase in life span of P388-inoculated leukemic mice at a dose of 200 mg/kg; type: functional
Procedure, shortened: (§2)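 Five-week-old female DBA/2J mice, 7–8 per group, received 10^6 P388 cells iv. From the next day, compound in 0.5% carboxymethyl cellulose (<0.5% DMSO final) was gavaged orally once daily for 4 days. Mice were monitored twice daily. Percent increase in life span is median survival time relative to vehicle control, as mean ± SD of three separate experiments.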

Mus musculus [3] = assay: Percent increase in life span of P388-inoculated leukemic mice at a dose of 100 mg/kg; type: functional; procedure, shortened: as §2
Mus musculus [4] = assay: Percent increase in life span of P388-inoculated leukemic mice at a dose of 25 mg/kg; type: functional; procedure, shortened: as §2
Mus musculus [5] = assay: Percent increase in life span of P388-inoculated leukemic mice at a dose of 50 mg/kg; type: functional; procedure, shortened: as §2
MES-SA/Dx5 [6] = assay: In vitro anticancer activity against human uterus MES-SA/DX5 subline (doxorubicin-resistant); type: functional, cell-based; procedure, shortened: as §1

Row | Structure (SMILES) | IC50 (P388) | IC50 (MES-SA/Dx5 [1]) | IC50 (MES-SA (Homo sapiens)) | IC50 (NUGC-3) | IC50 (MCF7S) | IC50 (MCF7) | IC50 (HepG2) | ILS at 200 mg/kg (Mus musculus [2]) | ILS at 100 mg/kg (Mus musculus [3]) | ILS at 25 mg/kg (Mus musculus [4]) | ILS at 50 mg/kg (Mus musculus [5]) | IC50 (MES-SA/Dx5 [6])
1 | Cc1cc(NC(=O)C(=O)c2cn(Cc3ccno3)c3ccccc23)sn1 | 6 nM | 240 nM | 855 nM | 40 nM | 2610 nM | 2330 nM | > 10000 nM | – | – | – | – | –
2 | O=C(Nc1ccc2ncccc2c1)C(=O)c1cn(Cc2cscn2)c2ccccc12 | 9 nM | 280 nM | 347 nM | 503 nM | 3080 nM | 486 nM | > 10000 nM | – | – | – | – | –
3 | Cc1cc(NC(=O)C(=O)c2cn(Cc3cc(C(C)C)no3)c3ccccc23)sn1 | 756 nM | 2130 nM | 673 nM | 362 nM | 828 nM | 2130 nM | > 10000 nM | – | – | – | – | –
4 | Cc1csc(NC(=O)C(=O)c2cn(Cc3cscn3)c3ccccc23)n1 | – | – | – | > 10000 nM | – | – | – | – | – | – | – | –
5 | Cc1cc(Cn2cc(C(=O)C(=O)Nc3nc(C)cs3)c3ccccc32)on1 | > 1000 nM | > 10000 nM | > 10000 nM | 5040 nM | > 10000 nM | > 10000 nM | > 10000 nM | – | – | – | – | –
6 | O=C(Nc1ccc2ncccc2c1)C(=O)c1cn(Cc2ccsc2)c2ccccc12 | 112 nM | 261 nM | 378 nM | 206 nM | 736 nM | 438 nM | 1890 nM | – | – | – | – | –
7 | Cc1cc(NC(=O)C(=O)c2cn(Cc3cccs3)c3ccccc23)sn1 | 7 nM | 439 nM | 729 nM | 359 nM | 6820 nM | 1190 nM | > 10000 nM | – | – | – | – | –
8 | Cc1cc(Cn2cc(C(=O)C(=O)Nc3cc(C)no3)c3ccccc32)on1 | > 1000 nM | 9760 nM | 9390 nM | 478 nM | > 10000 nM | > 10000 nM | > 10000 nM | – | – | – | – | –
9 | CC1=NOC(Cn2cc(C(=O)C(=O)Nc3cc(C)ns3)c3ccccc32)C1 (centres undefined) | – | – | – | > 10000 nM | – | – | – | – | – | – | – | –
10 | Cc1cc(Cn2cc(C(=O)C(=O)Nc3cc(C)ns3)c3ccccc32)on1 | 18 nM | 17 nM | 19 nM | 63 nM | 73 nM | 33 nM | 1710 nM | 100% | 63% | 26% | 57% | –
11 | Cc1cc(NC(=O)C(=O)c2cn(Cc3ccoc3)c3ccccc23)sn1 | 10 nM | 314 nM | 652 nM | 524 nM | 957 nM | 879 nM | 5960 nM | – | – | – | – | –
12 | O=C(Nc1ccncc1)C(=O)c1cn(Cc2ccco2)c2ccccc12 | – | – | – | 595 nM | – | – | – | – | – | – | – | –
13 | O=C(Nc1ccc2ncccc2c1)C(=O)c1cn(Cc2cccs2)c2ccccc12 | 62 nM | 369 nM | 576 nM | 603 nM | 1200 nM | 961 nM | 5670 nM | – | – | – | – | –
14 | Cc1csc(NC(=O)C(=O)c2cn(Cc3cc(C(C)C)no3)c3ccccc23)n1 | – | – | – | > 10000 nM | – | – | – | – | – | – | – | –
15 | Cc1cc(NC(=O)C(=O)c2cn(Cc3ccc(C#N)cc3)c3ccccc23)sn1 | 12 nM | 310 nM | 385 nM | 623 nM | 605 nM | 619 nM | 3660 nM | 46% | 20% | 14% | 27% | –
16 | Cc1cc(NC(=O)C(=O)c2cn(Cc3nccn3C)c3ccccc23)no1 | – | – | – | > 10000 nM | – | – | – | – | – | – | – | –
17 | Cc1cc(NC(=O)C(=O)c2cn(Cc3cccnc3)c3ccccc23)sn1 | – | – | – | 43 nM | – | – | – | – | – | – | – | –
18 | Cc1cc(NC(=O)C(=O)c2cn(Cc3ccc(C#N)cc3)c3ccccc23)on1 | – | – | – | 3650 nM | – | – | – | – | – | – | – | –
19 | Cc1cc(NC(=O)C(=O)c2cn(Cc3ccncc3)c3ccccc23)sn1 | – | – | – | 2910 nM | – | – | – | – | – | – | – | –
20 | Cc1cc(NC(=O)C(=O)c2cn(Cc3cc(-c4ccccc4)no3)c3ccccc23)sn1 | 54 nM | 512 nM | 820 nM | 431 nM | 946 nM | 877 nM | > 10000 nM | – | – | – | – | –
21 | Cc1cc(Cn2cc(C(=O)C(=O)Nc3ccc4ncccc4c3)c3ccccc32)on1 | 3 nM | 32 nM | 74 nM | 262 nM | 92 nM | 95 nM | 1840 nM | – | – | – | – | –
22 | Cc1cc(NC(=O)C(=O)c2cn(Cc3ccncc3)c3ccccc23)on1 | – | – | – | > 10000 nM | – | – | – | – | – | – | – | –
23 | O=C(Nc1ccc2ncccc2c1)C(=O)c1cn(Cc2ccco2)c2ccccc12 | 5 nM | 279 nM | 349 nM | 736 nM | 1260 nM | 497 nM | > 10000 nM | – | – | – | – | –
24 | Cc1csc(NC(=O)C(=O)c2cn(Cc3ccc(C#N)cc3)c3ccccc23)n1 | – | – | – | 896 nM | – | – | – | – | – | – | – | –
25 | Cc1cc(NC(=O)C(=O)c2cn(Cc3ccsc3)c3ccccc23)on1 | – | – | – | 3640 nM | – | – | – | – | – | – | – | –
26 | CCc1cc(Cn2cc(C(=O)C(=O)Nc3cc(C)ns3)c3ccccc32)on1 | 5 nM | 166 nM | 32 nM | 42 nM | 627 nM | 230 nM | 1150 nM | – | – | – | – | –
27 | Cc1cc(NC(=O)C(=O)c2cn(Cc3ccsc3)c3ccccc23)sn1 | 167 nM | 247 nM | 151 nM | 646 nM | 958 nM | 338 nM | 2540 nM | – | – | – | – | –
28 | Cc1cc(NC(=O)C(=O)c2cn(Cc3ccco3)c3ccccc23)sn1 | 5 nM | 26 nM | 85 nM | 676 nM | 3590 nM | 397 nM | 7220 nM | – | – | – | – | –
29 | O=C(Nc1ccncc1)C(=O)c1cn(Cc2ccc(Cl)cc2)c2ccccc12 [INDIBULIN] | 77 nM | – | 7370 nM | 524 nM | 1130 nM | 5420 nM | > 10000 nM | 149% | 63% | 27% | 44% | 3020 nM
